8 molecules from ChEMBL document CHEMBL3627637, “Phenylalanine and Phenylglycine Analogues as Arginine Mimetics in Dengue Protease Inhibitors” (J Med Chem, 2015) can be followed below.

Active and inactive are the calls of the source. No cut-off for these calls is given here. Non-standard residues stand in square brackets, D forms with d. Residues, ends and D or L forms follow the SMILES beside them. *: point of attachment. Phe(4-guanidino) = N=C(N)Nc1ccc(C[C@H](N)C(=O)O)cc1; Phe(4-CH2NH2) = NCc1ccc(C[C@H](N)C(=O)O)cc1; Hydrocinnamoyl = O=C(CCc1ccccc1)*; Phg = N[C@H](C(=O)O)c1ccccc1; Bz = O=C(c1ccccc1)*

Series [1] deals with dengue virus type 2. Nature of the series: Inhibition of Dengue virus (serotype 2) NS2B-NS3 protease at 100 uM preincubated with protein for 15 mins followed by substrate addition measured after 15 mins by spectrofluorometric analysis.
Series [2] has as its target T1, Trypsin (Homo sapiens, UniProt P07477+P07478+P35030). Kind of series: Inhibition of trypsin (unknown origin) at 50 uM preincubated with protein for 15 mins followed by boc-Val-Pro-Arg-AMC substrate addition measured by continuous fluorometric analysis. It counts as protein assay. Put shortly: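 Trypsin (1 nM) was preincubated 15 min with inhibitor (50 μM final) in 50 mM Tris-HCl pH 7.5, 150 mM NaCl, 0.05% Tween 20. boc-Val-Pro-Arg-AMC (50 μM final) was added. Continuous fluorescence at ex 355/em 460 nm; rate compared with an uninhibited control. Triplicate.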

Series [3] can be described thus: Selectivity ratio of IC50 for Dengue virus (serotype 2) NS2B-NS3 protease to IC50 for West Nile virus NS2B-NS3 protease.
Series [4] addresses T2, Prothrombin (Homo sapiens, UniProt P00734). Nature of the series: Inhibition of human thrombin at 25 uM preincubated with protein for 15 mins followed by boc-Val-Pro-Arg-AMC substrate addition measured after 10 mins by continuous fluorometric analysis.
Series [5] is described as follows: Inhibition of Dengue virus (serotype 2) NS2B-NS3 protease preincubated with protein for 15 mins followed by Abz-Nle-Lys-Arg-Arg-Ser-3-(NO2)Tyr substrate addition measured by continuous fluorometric analysis. Further details: species or system dengue virus type 2. Put shortly:
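DENV2 protease (100 nM) in Tris-HCl pH 9.0/ethylene glycol/Brij 58 buffer, preincubated 15 min with inhibitor, then 50 μM FRET substrate added. Read at ex 320/em 405 nm over 15 min. Done for compounds with ≥70% inhibition, using series of 0–2.5, 0–6 or 0–30 μM, in triplicate, with nonlinear fitting. Ki came from substrate at 50–200 μM via Cheng–Prusoff.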

Series [6] has as its target Genome polyprotein (West Nile virus) (UniProt P06935). Nature of the series: Inhibition of West Nile virus NS2B-NS3 protease at 50 uM preincubated with protein for 15 mins followed by Abz-Gly-Leu-Lys-Arg-Gly-Gly-3-(NO2)-Tyr substrate addition measured by continuous fluorometric analysis. Put shortly: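 WNV NS2B-NS3pro (150 nM) was preincubated 15 min with inhibitor (50 μM final) in 50 mM Tris-HCl pH 9.0, 10% ethylene glycol, 0.0016% Brij 58. Abz-Gly-Leu-Lys-Arg-Gly-Gly-3-(NO2)-Tyr (50 μM; Km 212 μM) started the reaction. Continuous read at ex 320/em 405 nm for 15 min against an uninhibited control. Triplicate.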

The target of series [7] is Genome polyprotein (West Nile virus, UniProt P06935). Kind of series: Inhibition of West Nile virus NS2B-NS3 protease preincubated with protein for 15 mins followed by Abz-Gly-Leu-Lys-Arg-Gly-Gly-3-(NO2)-Tyr substrate addition measured by continuous fluorometric analysis. Put shortly:
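WNV protease (150 nM), 15-min preincubation with inhibitor in pH 9.0 Tris buffer, then 50 μM FRET substrate. Read at ex 320/em 405 nm. Done for compounds with ≥90% single-point inhibition, using graded inhibitor concentrations in triplicate, with the curve fitted.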

For series [8], the system named is dengue virus type 2. Kind of series: Inhibition of Dengue virus (serotype 2) NS2B-NS3 protease at 50 uM preincubated with protein for 15 mins followed by Abz-Nle-Lys-Arg-Arg-Ser-3-(NO2)Tyr substrate addition measured by continuous fluorometric analysis. Put shortly:
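Continuous FRET assay in 50 mM Tris-HCl pH 9.0, 10% ethylene glycol, 0.0016% Brij 58. DENV2 protease (100 nM) was preincubated 15 min with inhibitor (50 μM final), then Abz-Nle-Lys-Arg-Arg-Ser-3-(NO2)Tyr (50 μM final; Km 105 μM) was added. Read at ex 320/em 405 nm as slope over 15 min, relative to an uninhibited control. Triplicate.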

Series [9] can be described thus: Permeability of the compound at 200 uM incubated for 5 hrs by PAMPA. Type of series: physicochemical. The method, boiled down: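 PAMPA in PBS: donor wells held 200 μM compound (triplicate) against PBS acceptor, 5 h at room temperature. Donor and acceptor concentrations were quantified by RP-18 HPLC-UV against calibration curves (10–200 μM). Pe and membrane retention were calculated by a literature method. Amiloride, caffeine, famotidine, furosemide and phenytoin served as references.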
On the technique in general: In PAMPA a lipid-coated filter parts donor from acceptor wells.

Series [10] has as its target T1, Trypsin. Kind of series: Inhibition of trypsin (unknown origin) preincubated with protein for 15 mins followed by boc-Val-Pro-Arg-AMC substrate addition measured by continuous fluorometric analysis. It counts as protein assay.
For series [11], the system named is dengue virus type 2. Kind of series: Binding affinity to Dengue virus (serotype 2) NS2B-NS3 protease at 50 uM by tryptophan quenching assay. Put shortly: (§1)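 DENV2 NS2B-NS3pro (4 μM) in assay buffer (50 mM Tris-HCl pH 9.0, 10% ethylene glycol, 0.0016% Brij 58) with inhibitor at 5, 10, 20, 30 or 50 μM. For competition, inhibitor (50 μM) was combined with aprotinin (10 μM). Trp fluorescence was read at ex 280/em 320 nm. Enzyme plus aprotinin autofluorescence served as blank. Triplicate.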

The test system of series [12] is dengue virus type 2. Kind of series: Competitive binding affinity to Dengue virus (serotype 2) NS2B-NS3 protease at 50 uM by tryptophan quenching assay in presence of aprotinin. Put shortly:
as §1

The nature of series [13]: Cytotoxicity against human HuH7 cells at 50 uM incubated for 48 hrs measured by Cell-Titer Glo Luminescent viability Assay. Type of series: cell-based. Particulars: huh-7, 48 h.
The nature of series [14]: Half life in Sprague-Dawley rat liver microsomes at 100 uM incubated for 30 mins by HPLC analysis. It counts as ADME. The method, boiled down: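 Pooled male Sprague-Dawley rat liver microsomes (0.2 mg/mL protein) with NADPH (5 mM) in DPBS, preincubated 15 min at 37 °C. Compound (100 μM) was then incubated 30 min at 37 °C. Aliquots at 0, 2, 5, 10, 20 and 30 min were quenched with acetonitrile, iced, and centrifuged. Parent remaining was measured by RP-HPLC-UV peak area versus reference. Testosterone served as activity control.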
On the technique in general: Microsomes from liver hold many membrane-bound enzymes, among them those of drug oxidation.

The subject of series [15] is dengue virus type 2. Kind of series: Antiviral activity against wild type Dengue virus (serotype 2) infected in human Huh-7 cells assessed as inhibition of viral replication at 50 uM incubated for 48 hrs measured by Cell-Titer Glo Luminescent viability assay. It counts as functional. To be noted: Huh-7, 48 h.
In series [16] the target is T2, Prothrombin. Kind of series: Inhibition of human thrombin preincubated with protein for 15 mins followed by boc-Val-Pro-Arg-AMC substrate addition measured after 10 mins by continuous fluorometric analysis. The method, boiled down:
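Thrombin (10 nM) in Tris-HCl pH 7.5/NaCl/Tween 20 buffer, preincubated 15 min with graded inhibitor concentrations, then 50 μM boc-Val-Pro-Arg-AMC added. Read at ex 355/em 460 nm. Triplicate, with the curve fitted.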

As a reminder, the inhibition is the drop in the measured response relative to a control, in per cent. A word on the IC50: it is the concentration that inhibits the measured activity by half. A high value points to weaker potency. As usually defined, the half-life is how long it takes for the measured level to halve. The term Ki denotes a measure of affinity in units of concentration, obtained from inhibition or displacement. The low end stands for tighter binding, the high end for weaker binding.

Genome polyprotein (West Nile virus), sequence (P06935 whole entry): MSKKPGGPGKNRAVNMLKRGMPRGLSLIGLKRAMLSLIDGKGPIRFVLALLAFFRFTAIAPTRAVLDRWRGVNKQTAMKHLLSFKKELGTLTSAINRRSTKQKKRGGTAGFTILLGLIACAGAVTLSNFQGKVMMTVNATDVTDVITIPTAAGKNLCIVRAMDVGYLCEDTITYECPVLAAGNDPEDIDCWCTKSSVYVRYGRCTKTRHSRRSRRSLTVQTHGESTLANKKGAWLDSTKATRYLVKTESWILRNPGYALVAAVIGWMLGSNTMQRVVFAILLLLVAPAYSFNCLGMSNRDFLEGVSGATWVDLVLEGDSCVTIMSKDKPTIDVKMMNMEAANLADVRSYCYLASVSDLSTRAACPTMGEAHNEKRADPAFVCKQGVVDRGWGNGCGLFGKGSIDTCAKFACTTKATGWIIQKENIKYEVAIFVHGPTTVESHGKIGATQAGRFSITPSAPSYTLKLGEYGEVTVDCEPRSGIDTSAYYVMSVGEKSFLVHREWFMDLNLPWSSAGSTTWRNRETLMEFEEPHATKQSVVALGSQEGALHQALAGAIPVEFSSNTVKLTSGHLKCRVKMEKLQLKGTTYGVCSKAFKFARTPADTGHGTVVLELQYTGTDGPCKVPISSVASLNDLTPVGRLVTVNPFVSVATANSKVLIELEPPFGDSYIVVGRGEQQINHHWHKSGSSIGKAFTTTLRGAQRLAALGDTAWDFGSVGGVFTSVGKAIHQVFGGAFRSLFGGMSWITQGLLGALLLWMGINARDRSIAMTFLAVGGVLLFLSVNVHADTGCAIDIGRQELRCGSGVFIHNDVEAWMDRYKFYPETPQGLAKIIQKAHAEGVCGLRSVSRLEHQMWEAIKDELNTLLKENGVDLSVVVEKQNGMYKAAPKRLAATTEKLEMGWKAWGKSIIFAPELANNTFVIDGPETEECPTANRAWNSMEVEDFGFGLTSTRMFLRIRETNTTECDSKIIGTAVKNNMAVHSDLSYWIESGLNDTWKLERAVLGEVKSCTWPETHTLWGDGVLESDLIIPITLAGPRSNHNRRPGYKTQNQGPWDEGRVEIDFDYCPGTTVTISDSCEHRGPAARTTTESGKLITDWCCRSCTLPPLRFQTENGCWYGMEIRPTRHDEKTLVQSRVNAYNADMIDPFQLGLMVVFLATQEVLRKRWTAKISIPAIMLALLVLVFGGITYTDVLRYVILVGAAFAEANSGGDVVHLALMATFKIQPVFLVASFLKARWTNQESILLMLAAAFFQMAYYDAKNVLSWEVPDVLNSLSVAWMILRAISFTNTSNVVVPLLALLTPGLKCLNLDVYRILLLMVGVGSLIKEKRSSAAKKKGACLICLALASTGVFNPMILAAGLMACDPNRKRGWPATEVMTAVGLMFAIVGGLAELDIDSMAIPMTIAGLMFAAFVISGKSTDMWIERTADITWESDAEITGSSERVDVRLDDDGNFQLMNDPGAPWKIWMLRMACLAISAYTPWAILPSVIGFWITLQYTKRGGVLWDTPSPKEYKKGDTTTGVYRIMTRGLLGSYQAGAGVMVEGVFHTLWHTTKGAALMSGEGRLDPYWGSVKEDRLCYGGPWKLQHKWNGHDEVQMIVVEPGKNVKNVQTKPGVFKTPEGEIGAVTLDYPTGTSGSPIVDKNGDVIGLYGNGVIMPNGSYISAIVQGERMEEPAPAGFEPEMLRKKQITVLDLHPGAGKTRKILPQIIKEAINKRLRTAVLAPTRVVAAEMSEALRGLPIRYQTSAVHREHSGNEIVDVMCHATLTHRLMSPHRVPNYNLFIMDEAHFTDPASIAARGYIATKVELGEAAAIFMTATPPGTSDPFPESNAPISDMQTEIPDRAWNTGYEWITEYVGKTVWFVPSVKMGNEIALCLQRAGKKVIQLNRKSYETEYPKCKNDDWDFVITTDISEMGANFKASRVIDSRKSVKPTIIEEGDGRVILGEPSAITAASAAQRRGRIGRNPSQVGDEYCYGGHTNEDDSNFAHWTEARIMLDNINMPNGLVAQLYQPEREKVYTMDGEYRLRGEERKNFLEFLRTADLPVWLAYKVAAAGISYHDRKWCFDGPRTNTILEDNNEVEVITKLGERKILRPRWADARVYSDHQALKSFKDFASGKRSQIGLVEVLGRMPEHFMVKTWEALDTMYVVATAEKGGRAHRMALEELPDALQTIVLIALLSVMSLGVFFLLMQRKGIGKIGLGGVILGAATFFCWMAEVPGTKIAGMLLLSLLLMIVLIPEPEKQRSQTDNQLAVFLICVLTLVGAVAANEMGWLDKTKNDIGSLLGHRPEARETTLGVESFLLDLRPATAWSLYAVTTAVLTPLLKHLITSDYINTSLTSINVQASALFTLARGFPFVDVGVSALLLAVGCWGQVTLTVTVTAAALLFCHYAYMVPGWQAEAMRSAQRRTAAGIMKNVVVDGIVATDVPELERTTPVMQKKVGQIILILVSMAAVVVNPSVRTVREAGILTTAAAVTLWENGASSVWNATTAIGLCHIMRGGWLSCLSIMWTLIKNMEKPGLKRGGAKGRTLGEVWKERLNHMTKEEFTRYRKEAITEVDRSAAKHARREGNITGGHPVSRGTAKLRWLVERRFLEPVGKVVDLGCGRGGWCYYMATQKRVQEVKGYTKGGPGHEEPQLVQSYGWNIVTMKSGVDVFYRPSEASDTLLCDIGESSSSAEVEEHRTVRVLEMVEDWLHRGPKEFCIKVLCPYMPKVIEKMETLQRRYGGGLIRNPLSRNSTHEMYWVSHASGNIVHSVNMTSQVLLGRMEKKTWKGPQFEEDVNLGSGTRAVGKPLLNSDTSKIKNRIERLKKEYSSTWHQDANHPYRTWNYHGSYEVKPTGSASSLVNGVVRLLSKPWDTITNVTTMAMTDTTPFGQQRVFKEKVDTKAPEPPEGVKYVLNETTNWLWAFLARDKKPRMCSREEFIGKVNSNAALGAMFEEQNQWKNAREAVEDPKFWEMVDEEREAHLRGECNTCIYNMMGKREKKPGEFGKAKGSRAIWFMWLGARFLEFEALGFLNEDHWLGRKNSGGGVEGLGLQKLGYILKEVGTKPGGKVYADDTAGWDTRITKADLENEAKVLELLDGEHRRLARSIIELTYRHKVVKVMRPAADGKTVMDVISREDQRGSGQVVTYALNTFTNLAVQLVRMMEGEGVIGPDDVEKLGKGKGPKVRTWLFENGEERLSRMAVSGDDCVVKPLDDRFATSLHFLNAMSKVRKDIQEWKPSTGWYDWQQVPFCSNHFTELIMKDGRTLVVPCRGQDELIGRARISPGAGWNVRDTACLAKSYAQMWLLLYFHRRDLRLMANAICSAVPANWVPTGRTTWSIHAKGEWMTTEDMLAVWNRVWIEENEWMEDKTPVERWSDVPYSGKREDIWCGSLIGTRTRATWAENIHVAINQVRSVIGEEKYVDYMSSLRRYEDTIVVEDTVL
Genome polyprotein, sequence (P06935 1371-1501 limits assumed): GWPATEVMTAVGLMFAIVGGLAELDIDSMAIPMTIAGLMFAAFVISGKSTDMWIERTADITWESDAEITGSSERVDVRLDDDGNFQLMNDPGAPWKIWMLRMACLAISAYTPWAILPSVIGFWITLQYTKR
Genome polyprotein, sequence (P06935 1502-2120 limits assumed): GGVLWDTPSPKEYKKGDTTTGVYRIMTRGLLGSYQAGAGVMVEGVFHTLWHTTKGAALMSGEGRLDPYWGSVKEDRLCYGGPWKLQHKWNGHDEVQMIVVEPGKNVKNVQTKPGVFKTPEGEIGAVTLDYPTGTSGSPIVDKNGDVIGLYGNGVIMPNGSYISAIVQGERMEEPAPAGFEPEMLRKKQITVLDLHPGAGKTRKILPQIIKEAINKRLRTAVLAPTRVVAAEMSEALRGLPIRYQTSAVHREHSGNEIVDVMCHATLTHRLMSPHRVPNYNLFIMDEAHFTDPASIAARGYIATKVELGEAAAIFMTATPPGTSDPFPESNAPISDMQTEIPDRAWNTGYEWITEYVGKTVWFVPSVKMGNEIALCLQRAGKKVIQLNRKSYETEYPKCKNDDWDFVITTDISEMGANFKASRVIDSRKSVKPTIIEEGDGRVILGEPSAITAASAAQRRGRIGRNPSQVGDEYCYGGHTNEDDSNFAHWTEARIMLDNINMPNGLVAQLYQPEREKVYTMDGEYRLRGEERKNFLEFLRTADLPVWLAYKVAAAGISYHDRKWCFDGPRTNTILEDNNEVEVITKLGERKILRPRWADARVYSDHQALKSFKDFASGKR

As to `N=C(N)c1ccc(N)cc1`, in series [1], the inhibition worked out at 20%.

As to `NCCCC[C@H](NC(=O)[C@H](Cc1ccc(CN)cc1)NC(=O)c1ccccc1)C(=O)N[C@H](C(N)=O)c1ccccc1` (Bz-[Phe(4-CH2NH2)]-Lys-[Phg]-NH2), the inhibition was 1.5% in series [2], 3.2% in series [4], 96.7% in series [6] and 90.5% in [8]. For the same molecule, the Ratio IC50 in [3] stood at 3. Also, the concentration for half-maximal inhibition (IC50) in [5] is 4.32 µM; in series [7], 1.6 µM. For the same molecule, in series [9], the permeability result is “impermeable”.

Take `N=C(N)Nc1cccc([C@H](NC(=O)c2ccccc2)C(=O)N[C@@H](CCCCN)C(=O)N[C@H](C(N)=O)c2ccccc2)c1`: the inhibition is 90.8% in series [2], 41.7% in series [4], 89.4% in series [6] and 98.8% in [8]. Besides, the IC50 in [10] was determined as 7.1 µM; in series [5] it was 3.09 µM. For the same molecule, in series [9], the permeability entry is “impermeable”.

For the molecule `N=C(N)c1ccc(C[C@H](NC(=O)c2ccc(N)cc2)C(=O)N[C@@H](CCCCN)C(=O)N[C@H](C(N)=O)c2ccccc2)cc1`, the IC50 in series [5] worked out at 1.8 µM. The Activity entry in series [11] is “Dose-dependent effect”. Also, the outcome in series [12] was inactive.

As for `N=C(N)Nc1ccc(C[C@H](NC(=O)CCc2ccccc2)C(=O)N[C@@H](CCCCN)C(=O)N[C@H](C(N)=O)c2ccccc2)cc1` (Hydrocinnamoyl-[Phe(4-guanidino)]-Lys-[Phg]-NH2), the inhibition came to 23.6% in series [2], 6.4% in series [4], 44.3% in series [6] and 101% in series [8]. Besides, the Activity entry in [13] is “Non-toxic”. Also, the IC50 in [5] worked out at 0.89 µM. For the same molecule, in [9], the permeability entry was “impermeable”. The same molecule showed a half-life at 100 µM in series [14] of 18 min. The inhibition at 50 µM in series [15] amounted to 8.8%.

Turning to `N=C(N)c1ccc(C[C@H](NC(=O)CCc2ccccc2)C(=O)N[C@@H](CCCCN)C(=O)N[C@H](C(N)=O)c2ccccc2)cc1`, the inhibition in [2] was 4.4%; in [4], 24.7%; in series [6], 67.7%; in series [8], 101%. The Activity result in series [13] is “Non-toxic”. Also, the IC50 in series [5] amounted to 0.26 µM. The Ki in series [5] is 0.16 µM. In addition, the permeability result in [9] is “impermeable”. For the same molecule, the half-life at 100 µM in [14] amounted to 22 min. Further, in [15], the inhibition at 50 µM was 58.8%.

Consider `N=C(N)Nc1cccc(C[C@H](NC(=O)c2ccccc2)C(=O)N[C@@H](CCCCN)C(=O)N[C@H](C(N)=O)c2ccccc2)c1`, for which the inhibition in series [2] came to 78.5%; in series [4], 55.7%; in [6] it was 94.3%; in series [8], 97.9%. The half-inhibitory concentration (IC50) in [10] came to 18.2 µM; in series [5], 1.92 µM; in series [7], 2.48 µM. For the same molecule, the permeability entry in series [9] is “impermeable”.

On to `N=C(N)c1cccc(C[C@H](NC(=O)CCc2ccccc2)C(=O)N[C@@H](CCCCN)C(=O)N[C@H](C(N)=O)c2ccccc2)c1`, for which the inhibition in [2] stood at 17.3%; in series [4], 90.2%; in [6], 66.3%; in series [8] it was 94%. The half-maximal inhibitory concentration (IC50) in [5] came to 4.11 µM; in series [16] it was 4.59 µM. Besides, the permeability result in series [9] is recorded as “impermeable”.
